Bioassay records (PubChem)
Dynein cargo inh: blocks dynein driven cargo transport along microtubules; 3617.4 mouse cells, GR-EGFP nuclear translocation imaging; test concentration mostly 20 µM; stimulated with dexamethasone, 1 µM; active compounds read low; z-score, hits read low; 220,000 tested, 0.47% active; AID 1381;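 active means plate z-score of nuclear minus cytoplasmic receptor signal below a set negative limit, without overly bright fluorescence or cell loss, cut at about -3.5 in these data, passing the limit was not always enough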;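 further: z-score of nuclear minus cytoplasmic ring GR-EGFP intensity difference per well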
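Buffer or medium: tetracycline-free induction medium containing charcoal-stripped FBS / Reagent: dexamethasone agonist, 1.0 µM final, for 30 min / Technique: automated 10x imaging of fixed Hoechst-stained cells / Times: induction 48 h, compound 1 h, agonist 30 min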
PTEN del growth: growth suppressors of cells with PTEN tumor suppressor deletion | HCT116 PTEN-null viability, CellTiter-Glo, 60 h; active compounds read low | viability, % at 10 µM | 140,000 tested, 1.2% active | AID 827;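 active means viability at or below a set limit, 4 SD under the median of all tested compounds, cut at about 3.7% in these data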;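 further: PTEN knockout HCT116 line with beta catenin targeted HCT116 as companion control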
HCT116 bCat-KO: beta-catenin-lacking colon tumor cell growth suppression; viability, % at 10 µM; AID 818; HCT116 beta-catenin knockout viability, CellTiter-Glo, 60 h; active compounds read low; 140,000 tested, 1.5% active;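 active means viability at or under a set limit, the compound median less 4 SD, cut at about 6% in these data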;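 further: 0% = Hyamine 1622 control at 20 µM and 100% = untreated cell control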
Autophagy HCS: alters autophagy in cells; MEF GFP-LC3 puncta imaging; test concentration mostly 10 µM; calls only at 10 µM (by protocol); 190,000 tested, 0.98% active; AID 463193;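 active means percentage of spot-positive cells more than 3 SD above its plate mean, without a fluorescence outlier flag or 80% toxicity; inconclusive means no clear call, values can overlap the other calls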;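 further: spot-positive cell cutoff set from DMSO-treated cells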
sdo1 growth: sdo1-depleted yeast growth rescue; AID 817; S. cerevisiae sdo1-depleted JHY4D growth rescue, OD600 30 h; active compounds read high; pdr5 snq2 efflux-pump mutant strain; z-score at 10 µM; 140,000 tested, 0.21% active;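 active means z-score above 3 at both the 24 hr and the 30 hr optical density reads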;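 further: z-score against mean and SD of all compound wells on the same plate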
Dynein confirm: dynein cargo transport inhibition, confirmation; calls only at 20 µM; shares compounds with Dynein cargo inh; 1,000 tested, 69% active; 3617.4 GR-EGFP nuclear translocation imaging, dexamethasone-induced;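 active means inhibition of receptor movement into the nucleus at or above a set limit in both runs, with normal cell brightness and cell count; inconclusive means limit reached in only one run, brightness and count normal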;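 further: dexamethasone at 1 µM final in well for 30 min; nuclear minus cytoplasmic GR-EGFP mean intensity difference in channel 2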
Numbers without * were called inactive; i = inactive; ? = inconclusive; nt = not tested or not shown; + = active, no number. Sampled rows, rich in hits. Any-hit rate of the full collection: about 2.2%.

SMILES	Dynein cargo inh	PTEN del growth	HCT116 bCat-KO	Autophagy HCS	sdo1 growth	Dynein confirm
CCOCCCn1c(=O)c(NC(=O)c2ccc(OCC)cc2)c2n(c1=S)CCCCC2	0.0791	88.1	78.9	i	2.56	nt
O=C(Oc1c(CN2CCOCC2)cc(Cl)c2cccnc12)c1cccs1	-1.2	nt	nt	i	nt	nt
N#CCCn1cc(C=C(C#N)C#N)c(-c2ccc(-c3ccccc3)cc2)n1	-4.13*	30.4	38.2	i	-0.41	?
O=C(OCn1nnc2ccccc2c1=O)c1ccc(O)cc1	0.272	nt	nt	i	nt	nt
COCc1cc(S(=O)c2ccc(Cl)cc2)nc(C)n1 (centres undefined)	-4.46*	nt	nt	i	nt	+
COc1ccc(/C=C/C(=O)C(C(N)=O)=C2SCCS2)cc1	3.06	59.3	49.5	i	0.1	nt
Cc1ccc(-c2csc3ncnc(Sc4nnc(CN5CCCCCC5=O)o4)c23)cc1	-3.85*	1.7*	1.9*	+	-1.81	+
O=[N+]([O-])c1ccc(Sc2nccn2Cc2ccccc2)c([N+](=O)[O-])c1	-4.57*	4.8	4.8*	i	-0.5	+
Cc1cccc(Sc2ccc([N+](=O)[O-])cc2[N+](=O)[O-])n1	-0.101	31.1	25.4	i	0.07	nt
CCCCCCC(=O)N(O)C1CC(=O)N(c2ccc(Cl)cc2)C1=O (centres undefined)	-5.08*	nt	nt	nt	nt	+
Cc1ccc(NC(=O)CSc2nc3[nH]ncc3c(=O)[nH]2)c(C)c1	-0.453	nt	nt	i	nt	nt
Cc1cccc(Cn2ncc(Cl)c(Cl)c2=O)c1	-4.3*	2.2*	2.2*	i	-0.05	+
Nc1c(C(=O)c2ccccc2)sc2nsc(SCCN3CCCC3)c12	-5.99	nt	nt	nt	nt	i
N=c1ncn(Cc2ccccc2)c2nc(SCCOc3ccccc3)[nH]c12	0.187	94.3	87.2	i	-0.92	nt
Nc1c(C(=O)c2ccc(Cl)cc2)sc2nsc(SCCN3CCOCC3)c12	-10.4	nt	nt	nt	nt	i
CN1CCN(CCCNC(=O)c2ccc(CSCc3cccc(Cl)c3)o2)CC1	3.48	106.4	97.2	i	1.01	nt
COc1cc(/C=c2\sc3n(c2=O)CCCN=3)ccc1O	0.969	72.7	51.5	i	0.28	nt
CCCn1nc([N+](=O)[O-])c(C(C#N)c2nc3ccccc3s2)c(Cl)c1=O (centres undefined)	-5.07*	41.7	33.8	i	-0.82	+
COCCCNc1nc2ccccc2nc1NS(=O)(=O)c1cccs1	-0.273	104.5	102.7	i	-0.46	nt
C=CCn1c(SCC(=O)Nc2ccccc2C)nnc1-c1ccncc1	-0.484	71.5	76.3	i	2	nt
Cc1ccc(CNCC(O)(c2ccc(F)cc2)c2ccc(F)cc2)cc1	nt	67.0	72.3	i	-1	nt
Cc1ccccc1OCC(=O)N/N=C/c1ccc([N+](=O)[O-])o1	-0.62	42.9	38.4	i	-0.44	nt
Cc1cc(C)n(C(C[N+](=O)[O-])c2ccc(Cl)cc2)n1 (centres undefined)	-5.57*	36.1	38.9	i	-2.16	i
O=C(NCCN1C(=O)CSC1=O)c1ccccc1	1.77	88.2	82.2	i	-0.38	nt
Cn1c(Cl)cnc1C1CC(=O)c2cc(Cl)ccc2O1 (centres undefined)	-5.93*	1.8*	2.8*	i	-2.33	?
SMILES	Dynein cargo inh	PTEN del growth	HCT116 bCat-KO	Autophagy HCS	sdo1 growth	Dynein confirm
CC1=C(C(=O)Nc2ccccc2)C(c2ccc(C)o2)n2c(s/c(=C/c3ccccc3)c2=O)=N1 (centres undefined)	0.523	59.8	64.1	i	0.07	nt
CC1(C)Cc2c(C#N)c(NC3CCCCC3)nc(-c3ccco3)c2CO1	-4.28*	81.3	95.1	i	-0.54	i
CCOC(=O)c1c(C)oc2c1c(C(c1cccnc1)N1CCOCC1)c(O)c1ccccc12 (centres undefined)	-3.71*	20.3	24.4	i	-2.04	?
O=[N+]([O-])c1ccc(Sc2ncccn2)c([N+](=O)[O-])c1	-4.84*	nt	nt	nt	nt	i
CN(c1ccccc1)c1ccc(/C=C/[N+](=O)[O-])cc1	-3.55*	3.5*	4.7*	i	-2.37	i
Cc1ccc(C(=O)OCn2ncc(Cl)c(Cl)c2=O)cc1	-3.8*	1.2*	1.0*	?	-2.86	+
CCOC(=O)N1CCC(N(CCCOC)C(=O)Nc2cccc(OC)c2)CC1	2.67	99.8	97.6	i	1.22	nt
N#CCCn1cc(/C=N/O)c(-c2ccccc2)n1	-0.381	94.7	96.5	i	1.04	nt
CCN(CC)S(=O)(=O)c1ccc2oc(SCC3CN=C(c4ccc(OC)cc4)S3)nc2c1 (centres undefined)	0.21	24.4	25.4	i	-1.04	nt
Cc1cc(C(=O)Cn2ncc(Cl)c(Cl)c2=O)c(C)n1CC(F)(F)F	-5.14*	0.8*	0.5*	i	0.43	+
CC1OC(OC2C(OC3C(O[C@H]4CC[C@]5(C)C6C=C[C@]78OC[C@@]9(CC[C@@H](C)[C@H](C)C97)[C@H](O)C[C@@]8(C)[C@]6(C)CC[C@H]5C4(C)C)OC(C)C(O)C3O)OC(CO)C(O)C2O)C(O)C(O)C1O (some centres undefined)	-3.86*	nt	nt	nt	nt	i
Cc1cc2oc(=O)cc(Cn3ncc(Cl)c(Cl)c3=O)c2cc1Cl	-6.11*	nt	nt	+	nt	+
CCOC(=O)c1sc(=NC(=O)CCS(=O)(=O)c2ccccc2)n(C)c1C	-0.801	nt	nt	i	nt	nt
O=C(Cn1sc2ccccc2c1=O)NC12CC3CC(CC(C3)C1)C2	-5.13*	1.1*	0.7*	i	-2.21	i
CC1=C(C(=O)OC(C)C)[C@@H](c2ccc(C)o2)NC(=O)N1	0.716	98.5	93.2	i	0.02	nt
Cc1ccc(C)c(C(=O)Cn2ncc(Cl)c(Cl)c2=O)c1	-4.71*	1.3*	1.8*	i	-0.43	?
N=c1ncn(CC(O)CO)c2nc(N3CCOCC3)[nH]c12 (centres undefined)	0.623	84.0	85.2	i	0.69	nt
CCOC(=O)c1c(C)[nH]c(C)c1C(=O)CSc1nnc(-c2ccco2)n1Cc1ccccc1	-0.0264	66.4	74.5	i	-0.34	nt
COc1cccc(/C=C/C(=O)OCC(=O)Nc2ccc(Cl)cn2)c1	0.268	nt	nt	i	nt	nt
O=C(Cn1c(=O)oc2cc(S(=O)(=O)N3CCCC3)ccc21)Nc1cccc(C(F)(F)F)c1	-0.483	76.0	83.6	i	-0.31	nt
O=C(NCCC1=CCCCC1)c1coc(=O)c(Br)c1	-6.03*	1.0*	1.1*	i	-1.64	?
Cc1ccnc(N/C=C(\C#N)c2nc(-c3cccc(Br)c3)cs2)c1	-11.7	39.3	68.3	+	-2.05	+
CCc1ccc2c(c1)cc(CN(C(=S)Nc1ccccc1C)C1CC1)c1nnnn12	nt	72.0	69.9	i	-0.93	nt
CCOC(=O)/C(=C/C=C1\Sc2cc(C)c(C)cc2N1CC)C(C)=O	-3.8	nt	nt	i	nt	i
O=C(/C=C/c1cc(Br)ccc1O)c1ccco1	-4.73*	nt	nt	nt	nt	i
